SUMO HTRF inh: blocks human SUMOylation mediated by UBC9 | P63279 | HTRF SUMOylation assay, SAE1/SAE2 + UBC9, in vitro | inhibition, % at 35 µM | 0.36% of 290,000 active | AID 2006; in the data active = inhibition above about 50%, passing the limit was not always enough
Target sequence (P63279 whole entry, looked up): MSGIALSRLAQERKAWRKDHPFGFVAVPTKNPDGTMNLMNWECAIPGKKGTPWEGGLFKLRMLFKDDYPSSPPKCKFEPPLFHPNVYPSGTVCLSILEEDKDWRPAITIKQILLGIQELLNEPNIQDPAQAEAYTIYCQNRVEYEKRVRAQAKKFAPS
A3G deaminase: blocks human APOBEC3G single-stranded DNA deamination | recombinant A3G, ssDNA deamination FAM/TAMRA fluorescence | 0.28% of 330,000 active | inhibition, % at 20 µM | AID 493012 | Q9HC16;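 active = inhibition of at least 40% at 20 µM, with no more than 30% in the related APOBEC3A deaminase screen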;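 note: plate controls were DMSO wells with A3G for no effect and wells lacking A3G enzyme for full effect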
Target sequence (Q9HC16 whole entry, looked up): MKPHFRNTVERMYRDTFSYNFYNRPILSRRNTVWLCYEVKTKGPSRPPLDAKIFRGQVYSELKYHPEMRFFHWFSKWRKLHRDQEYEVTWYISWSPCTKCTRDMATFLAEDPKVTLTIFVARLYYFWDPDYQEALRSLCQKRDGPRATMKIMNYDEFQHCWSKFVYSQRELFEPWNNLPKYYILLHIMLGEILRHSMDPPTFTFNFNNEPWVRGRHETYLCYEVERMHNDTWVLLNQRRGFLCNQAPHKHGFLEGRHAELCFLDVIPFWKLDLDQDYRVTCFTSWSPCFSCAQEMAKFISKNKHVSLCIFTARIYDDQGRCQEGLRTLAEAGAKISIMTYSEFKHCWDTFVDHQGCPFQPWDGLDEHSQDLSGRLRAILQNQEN
PfM18AAP inh: blocks P. falciparum M18 aspartyl aminopeptidase | 1.2% of 290,000 active | AID 1822 | recombinant PfM18AAP, H-Glu-NHMec fluorogenic cleavage | inhibition, % at 7.35 µM;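 active = inhibition above the campaign mean inhibition over all tested compounds plus 3 SD, cut at about 28% in these data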;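 note: 0% = plate median of test compound wells and 100% = 2 mM ZnCl2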
PfG6PD inh: PfG6PD (Plasmodium falciparum) enzyme inhibition; PfGluPho enzyme, NADPH resazurin-diaphorase fluorescence; 0.78% of 350,000 active; inhibition, % at 20 µM;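 active = inhibition reaching at least a set limit at 20 µM in the primary screen, cut at about 59% in these data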;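 note: 0% = DMSO wells with substrate and 100% = DMSO wells lacking glucose-6-phosphate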
HKDC1 inhibitor: inhibitors of human hexokinase HKDC1. AID 493160. recombinant HKDC1, G6PDH/diaphorase resazurin coupled fluorescence. inhibition, % at 20 µM. 0.16% of 340,000 active. Q2TB90;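 active = inhibition above about 35% when tested at 20 µM, limit read from the data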;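 note: plate controls were DMSO wells with enzyme for no effect and DMSO wells lacking enzyme for full effect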
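Test system: HK5 enzyme. Quantity: 5 µg/mL HK5 final. Reagent: glucose and ATP substrates. Schedule: 90 min reaction incubation at room temperature, dark. Technique: resazurin-to-resorufin fluorescence via G6PDH and diaphorase coupling, 525/613 nm. Control set: DMSO wells with and without enzyme mix.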
A3A deaminase: human APOBEC3A DNA deaminase inhibition | 0.41% of 330,000 active | AID 493011 | recombinant A3A, FAM/TAMRA ssDNA deamination fluorescence | inhibition, % at 20 µM | P31941;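 active = at least 40% inhibition at 20 µM here, with at most 30% in a related deaminase screen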;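 note: plate controls were A3A with DMSO for no effect and wells lacking A3A enzyme for full effect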
Starred values were filed as active, the others as inactive; / = no result shown. Only some compounds are listed: those with a hit (about 2.4% of all), similar ones and a draw of the others.

SMILES | SUMO HTRF inh | A3G deaminase | PfM18AAP inh | PfG6PD inh | HKDC1 inhibitor | A3A deaminase
Oc1cccc(/C=N/Nc2cc(N3CCCC3)nc(N3CCCC3)n2)c1 | 93* | 0 | 1 | 42 | 20 | 2
COC(=O)CCC(=O)OC1(C)C(=O)C2=CN(CCN3CCOCC3)C(c3ccc(OC)cc3)=CC2=C(Br)C1=O (stereo not given) | 34 | -2 | / | / | / | -2
CCN1CCN(c2cc(C)c3cc(NC(=O)c4ccc5c(c4)OCO5)ccc3n2)CC1 | -7 | -2 | 4 | -3 | 12 | 1
COCCn1c(SCC(=O)NCCc2ccccc2)nnc1-c1ccco1 | 22 | -5 | -11 | -18 | -7 | -2
Nc1c(NCc2ccccc2)c2ccccc2oc1=O | 27 | -10 | 30* | -5 | -3 | -4
Cc1ccc(C(=O)COC(=O)CNC(=O)COc2ccccc2C)cc1C | 0 | -6 | -16 | 3 | 0 | -7
CCOC(=O)c1c(NC(=O)C2CC(Cl)=CCC2C(=O)O)sc2c1CCCCC2 (stereo not given) | 11 | 1 | 12 | -26 | 7 | 12
CCN(CC)S(=O)(=O)c1cccc(C(=O)N2CC(O)CC2C(=O)O)c1 (stereo not given) | -14 | 2 | 2 | -14 | -8 | -1
Cc1ccc2[nH]c3nc(NN)nnc3c2c1 | -17 | -4 | 31* | 2 | -9 | -1
Cc1ccc(NC(=O)C2=CN3CCS(=O)(=O)N=C3C=C2)cc1 | / | -2 | / | 7 | -7 | -2
CC1=NN(c2ccc(C)cc2)C(=O)/C1=C\c1ccc(Br)s1 | 76* | -5 | 4 | -6 | 16 | 0
CCC(C)(C)C1CCC2(CC1)NC(=S)N(c1ccccc1)N2 (stereo not given) | 6 | 15 | 1 | 6 | -1 | -3
Cc1ccc(S(=O)(=O)NNC(=O)c2cccc(O)c2)cc1 | 2 | -9 | 30* | 9 | -11 | -4
CCOC(=O)N1CCN(S(=O)(=O)c2cccc3nonc23)CC1 | 0 | -5 | -11 | 1 | -2 | -2
Cc1nc(SCc2ccccc2)[nH]c(=O)c1CC(=O)OCC(C)C | 6 | 6 | -12 | -9 | -4 | 3
O=C1NC(=S)S/C1=C\c1cc2ccccc2nc1N1CCCCC1 | 55* | 2 | -13 | -33 | 11 | 2
CC(C)N(C(=O)[C@H]1C[C@H](CC(=O)NCCCN(C)C)C(=O)N2CCc3c([nH]c4cc(-c5ccco5)ccc34)[C@]12C)C(C)C | / | 2 | / | 23 | -2 | 2
O=c1nccc(Nc2ccccc2)[nH]1 | 5 | -4 | 1 | -2 | -4 | 0
COc1ccc(C(c2c(N)[nH]c(=S)[nH]c2=O)c2c(N)[nH]c(=S)[nH]c2=O)cc1 | -1 | 14 | 21 | 3 | -3 | 0
CCOC(=O)C1CCCN(C(=O)C2CCCN(S(C)(=O)=O)C2)C1 (stereo not given) | -3 | -7 | -6 | -2 | 5 | -3
NC(=O)N/N=C/c1ccc2cccc(OCc3ccccc3)c2n1 | 58* | -7 | 1 | 24 | 1 | 1
Cc1ccccc1NC(=O)c1c(C)[nH]c(=S)c(C#N)c1-c1ccc(Cl)cc1 | 6 | 4 | 9 | 30 | -3 | 3
O=[N+]([O-])c1ccc(-c2cn3nc(-c4ccccc4)c(-c4ccccc4)nc3n2)cc1 | 13 | 11 | 30* | 19 | -2 | -1
CCOc1c(Br)cc(C(N)=O)cc1OC | 4 | -1 | 0 | -3 | 3 | -2
COc1cc2c(cc1OC)-c1n[nH]c(=S)n1C(C)(C)C2 | 0 | 48* | 5 | 34 | 4 | -6
SMILES | SUMO HTRF inh | A3G deaminase | PfM18AAP inh | PfG6PD inh | HKDC1 inhibitor | A3A deaminase
COc1ccc(-c2cc(C(=O)Nc3sc4c(c3C#N)CCCC4)c3ccccc3n2)cc1OC | -6 | -1 | 4 | -46 | 3 | -2
CCn1cc(C(=O)NCCCN2CCC(C)CC2)c(=O)c2cc(S(=O)(=O)N3CCCC3)ccc21 | 1 | 0 | 6 | -4 | -5 | 0
N#Cc1c(-c2cccc(Br)c2)cc(-c2ccco2)[nH]c1=O | 79* | 0 | 2 | -8 | 6 | 5
COc1ccccc1NC(=O)c1cnc(SC)nc1 | 9 | -9 | 4 | 1 | -4 | -5
Cc1cc(C)nc(NN2C(=O)/C(=C/c3ccc(O)cc3)SC2=S)n1 | -20 | 3 | 30* | 4 | 9 | 15
CCOC(=O)C1=C(C)OC2(O)c3ccccc3C(=O)C12O (stereo not given) | 94* | -14 | -1 | 0 | -13 | -4
COc1ccc(Br)cc1/C=C/C(=O)OCC(=O)NCCc1ccc(S(N)(=O)=O)cc1 | / | 1 | / | -5 | -6 | 3
O=C(CN1C(=O)/C(=C/c2ccco2)SC1=S)Nc1ccc(C(=O)O)c(O)c1 | 72* | 73 | 47* | -14 | 17 | 93
O=C(O)c1ccc(N/N=C/C=C/c2ccccc2[N+](=O)[O-])cc1 | 14 | -9 | 41* | 8 | 4 | 7
O=C1/C(=C\c2ccco2)SC(=S)N1c1ccc(O)cc1 | 57* | 5 | 31* | -3 | -6 | 27
O=c1[nH]cc(N=Cc2cc(Cl)cc(Cl)c2O)c(=O)[nH]1 | 57* | 12 | -4 | 1 | 19 | 0
COc1ccc(OC)c(N=C2C(=O)Nc3ccccc32)c1 | 4 | -2 | 3 | 16 | -5 | 1
Cn1nnnc1SCC(=O)NNC(=O)c1ccc(Cl)cc1 | 15 | 0 | 3 | -17 | 0 | -1
COc1ccc(C2NCCc3sccc32)cc1 (stereo not given) | 4 | -2 | 3 | 5 | -4 | 0
Cc1nnc(NC(=O)c2cccc(S(=O)(=O)N(C)c3cccc(Cl)c3)c2)s1 | / | -8 | / | -13 | 5 | -7
COCCN1Cc2cccc(C(=O)NCc3ccc4c(c3)OCO4)c2C1=O | 16 | -7 | 29* | 9 | 14 | 0
O=C(/C=C/c1ccc(O)c(O)c1)O[C@H](Cc1ccc(O)c(O)c1)C(=O)O | 69* | / | / | / | / | /
Nc1ccc2nc3c(=O)n(CCc4ccccc4)c(=O)[nH]c3nc2c1 | 68* | -28 | 17 | 40 | 21 | -18
O=C(Nc1ccc(S(=O)(=O)Nc2ncccn2)cc1)c1cccnc1 | 12 | 0 | 3 | -1 | -7 | 3
COc1cc2c(C#N)c(N3CCN(C)CC3)nc(N)c2c(N)n1 | 99* | 2 | 5 | / | / | 2
CC1=C(C(=O)Nc2ccccc2)C(c2ccc(C)o2)n2c(s/c(=C\c3ccco3)c2=O)=N1 (stereo not given) | 72* | 0 | 23 | 5 | -1 | 8
COc1cccc(OC)c1OCCCCCCN1CCN(C)CC1 | 0 | -8 | -10 | -12 | 3 | -5
CCOC(=O)C1C(=O)C=C(c2cccs2)CC1c1ccccc1C (stereo not given) | 16 | -5 | 4 | -17 | 7 | 5

Assay outcomes (PubChem)
